From ChEMBL document CHEMBL1144782, “Isoindolo[2,1-a]quinoxaline derivatives, novel potent antitumor agents with dual inhibition of tubulin polymerization and topoisomerase I” (2008)
Calls of active or inactive are those of the source. The rule behind the calls is not given here.

Assays:
Jurkat [1] = experiment: Cell cycle arrest in human Jurkat cells assessed as accumulation at G1 phase at 62.5 nM after 24 hrs by flow cytometry; format: functional
Procedure, shortened: (§1)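 Exponentially growing Jurkat cells (5 × 105) were exposed to compound for 24 h. Cells were then fixed in ice-cold 70% ethanol, lysed with RNase A-containing buffer and stained with propidium iodide. DNA-content histograms from flow cytometry gave G1, S and G2/M fractions.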

Jurkat [2] = experiment: Cell cycle arrest in human Jurkat cells assessed as accumulation at G2/M phase at 62.5 nM after 24 hrs by flow cytometry; format: functional; procedure, shortened: as §1
Jurkat [3] = experiment: Cell cycle arrest in human Jurkat cells assessed as accumulation at S phase at 62.5 nM after 24 hrs by flow cytometry; format: functional; procedure, shortened: as §1
Jurkat [4] = experiment: Cell cycle arrest in human Jurkat cells assessed as accumulation at G1 phase at 125 nM after 24 hrs by flow cytometry; format: functional; procedure, shortened: as §1
Jurkat [5] = experiment: Cell cycle arrest in human Jurkat cells assessed as accumulation at G2/M phase at 125 nM after 24 hrs by flow cytometry; format: functional; procedure, shortened: as §1
Jurkat [6] = experiment: Cell cycle arrest in human Jurkat cells assessed as accumulation at S phase at 125 nM after 24 hrs by flow cytometry; format: functional; procedure, shortened: as §1
Jurkat [7] = experiment: Cell cycle arrest in human Jurkat cells assessed as accumulation at G1 phase at 250 nM after 24 hrs by flow cytometry; format: functional; procedure, shortened: as §1
Jurkat [8] = experiment: Cell cycle arrest in human Jurkat cells assessed as accumulation at G1 phase at 500 nM after 24 hrs by flow cytometry; format: functional; procedure, shortened: as §1
Jurkat [9] = experiment: Cell cycle arrest in human Jurkat cells assessed as accumulation at G2/M phase at 500 nM after 24 hrs by flow cytometry; format: functional; procedure, shortened: as §1
Jurkat [10] = experiment: Cell cycle arrest in human Jurkat cells assessed as accumulation at S phase at 500 nM after 24 hrs by flow cytometry; format: functional; procedure, shortened: as §1
[11] = biological target: DNA topoisomerase 1 (Homo sapiens) (UniProt P11387); experiment: Inhibition of human topoisomerase 1-mediated relaxation of supercoiled pBR322 DNA at 200 uM by agarose gel electrophoresis
Sequence of DNA topoisomerase 1 (Homo sapiens) (P11387 whole entry): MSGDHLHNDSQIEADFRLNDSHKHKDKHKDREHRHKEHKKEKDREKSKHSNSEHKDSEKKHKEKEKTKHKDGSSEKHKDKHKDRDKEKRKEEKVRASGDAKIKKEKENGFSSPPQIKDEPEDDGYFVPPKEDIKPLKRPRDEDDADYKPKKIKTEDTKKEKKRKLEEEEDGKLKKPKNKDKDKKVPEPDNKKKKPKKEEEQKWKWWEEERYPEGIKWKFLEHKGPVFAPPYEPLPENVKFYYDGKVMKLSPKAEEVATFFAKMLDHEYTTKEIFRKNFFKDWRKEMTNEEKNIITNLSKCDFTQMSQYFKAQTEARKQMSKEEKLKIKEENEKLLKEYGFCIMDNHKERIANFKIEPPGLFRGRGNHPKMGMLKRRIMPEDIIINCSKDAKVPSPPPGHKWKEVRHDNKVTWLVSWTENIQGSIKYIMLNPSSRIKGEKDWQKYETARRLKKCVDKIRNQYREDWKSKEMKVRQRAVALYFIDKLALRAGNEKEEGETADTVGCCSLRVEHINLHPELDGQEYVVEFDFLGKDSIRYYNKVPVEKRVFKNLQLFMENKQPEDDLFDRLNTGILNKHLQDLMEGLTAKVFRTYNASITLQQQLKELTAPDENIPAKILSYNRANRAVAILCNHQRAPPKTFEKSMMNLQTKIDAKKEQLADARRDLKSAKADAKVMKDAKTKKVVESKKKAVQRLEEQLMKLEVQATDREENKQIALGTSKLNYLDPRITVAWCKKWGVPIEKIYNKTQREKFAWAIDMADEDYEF
Procedure, shortened: (§2)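 Supercoiled pBR322 was incubated with 5 units of human topoisomerase I for 30 min at 37 °C in 50 mM Tris-HCl pH 7.8, 50 mM KCl, 10 mM MgCl2, 1 mM DTT, 1 mM EDTA, with drug 0.5–200 µM. Reactions were stopped with SDS and proteinase K, run on 1% agarose at 20 V overnight, stained with ethidium bromide, and bands quantified. Ethidium-containing gels were also run.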

[12] = biological target: DNA topoisomerase 1 (Homo sapiens) (UniProt P11387); experiment: Inhibition of human topoisomerase 1-mediated relaxation of supercoiled pBR322 DNA at 20 uM by agarose gel electrophoresis; procedure, shortened: as §2
Jurkat [13] = experiment: Induction of apoptosis in human Jurkat cells after 24 hrs by flow cytometry; format: functional, cell-based
Procedure, shortened: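 Jurkat cells after 24 h exposure were stained with Annexin V-FITC plus propidium iodide. Flow cytometry used 488 nm excitation, with emission filters at 525 and 585 nm.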

Jurkat [14] = experiment: Effect on mitochondrial membrane potential depolarization in human Jurkat cells after 24 hrs by flow cytometry; format: functional, cell-based
Procedure, shortened: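 Jurkat cells after 24 h exposure were loaded with JC-1 (1 µM in HBSS) for 10 min at 37 °C, washed and analyzed by flow cytometry. The percentage of cells with low mitochondrial potential was recorded.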

Jurkat [15] = experiment: Effect on mitochondrial dysfunction in human Jurkat cells assessed as induction of ROS production after 24 hrs by flow cytometry; format: functional, cell-based
Procedure, shortened: (§3)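 Jurkat cells after 24 h exposure were resuspended in HBSS with hydroethidine (2.5 µM, ROS) or NAO (100 nM, cardiolipin oxidation) for 30 min at 37 °C. Flow cytometry used 488 nm excitation, with emission at 585 nm (HE) or 530 nm (NAO). Mean ± SEM of three experiments.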

Jurkat [16] = experiment: Effect on mitochondrial dysfunction in human Jurkat cells assessed as decrease in 10-N-nonyl-acridine-orange fluorescence intensity after 24 hrs by flow cytometry; format: functional, cell-based; procedure, shortened: as §3
Jurkat [17] = experiment: Induction of apoptosis in human Jurkat cells assessed as activation of caspase 3 after 24 hrs by flow cytometry; format: functional, cell-based
Procedure, shortened: (§4)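 Jurkat cells were exposed (500 nM) for 24 h, then harvested and incubated in HBSS with cell-permeable FITC-DEVD-fmk (caspase-3) or FITC-[…]-fmk (caspase-9) for 1 h at 37 °C. After washing, cells were read by flow cytometry on FL-1. Results are fold increase over control.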

Jurkat [18] = experiment: Induction of apoptosis in human Jurkat cells assessed as activation of caspase 9 after 24 hrs by flow cytometry; format: functional, cell-based; procedure, shortened: as §4
[19] = Antitumor activity against human HL60(TB) cells; format: functional, HL-60(TB)
Procedure, shortened: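 Tested by the NCI in its in vitro disease-oriented human tumor cell line screen. Each cell line gave pGI50 (−log molar concentration for 50% net growth inhibition), pTGI (−log molar concentration for total growth inhibition) and pLC50 (−log molar concentration for 50% net cell death).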

K562 = experiment: Antitumor activity against human K562 cells; format: functional
Procedure, shortened: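 Run by the NCI in its in vitro disease-oriented screen of about 60 human tumour cell lines. For each line it reports pGI50 (50% net growth inhibition), pTGI (total growth inhibition) and pLC50 (50% net cell death), each as –log molar concentration. Where an effect was not reached within the tested range, the highest tested concentration was used.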

LoVo [20] = experiment: Growth inhibition of human doxorubicin-resistant LoVo cells after 72 hrs by MTT assay; format: functional
Procedure, shortened: (§5)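 Growth inhibition by MTT after 72 h incubation. Resistant sublines: LoVoDoxo and MCF-7 MDR were kept in 0.1 µg/mL doxorubicin; CEMVbl-100 was selected against vinblastine. GI50 given as mean ± SEM of three independent experiments. Resistance index is resistant-line GI50 over parental GI50.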

LoVo [21] = experiment: Resistance index, Ratio of GI50 for human doxorubicin-resistant LoVo cells to GI50 for human LoVo cells; format: functional; procedure, shortened: as §5

SMILES: COc1ccc2c(c1)[nH]c(=O)c1c3ccccc3cn21
- Activity (Jurkat [1]): 3.4%
- Activity (Jurkat [2]): 43.1%
- Activity (Jurkat [3]): 53.5%
- Activity (Jurkat [4]): 2.2%
- Activity (Jurkat [5]): 59.2%
- Activity (Jurkat [6]): 38.6%
- Activity (Jurkat [7]): 0.6%
- Activity (Jurkat [8]): 0.1%
- Activity (Jurkat [9]): 50.9%
- Activity (Jurkat [10]): 49.1%
- Activity [11]: Active
- Activity [12]: Active
- Activity (Jurkat [13]): Dose-dependent effect
- Activity (Jurkat [14]): Dose-dependent effect
- Activity (Jurkat [15]): Active
- Activity (Jurkat [16]): Active
- Activity (Jurkat [17]): Active
- Activity (Jurkat [18]): Active
- GI50 ([19]; HL-60): 11.5 nM
- CC50 ([19]; HL-60, read-out: Log LC50 (the source's name) (converted)): 3550 nM
- TGI ([19]; HL-60, read-out: pTGI (converted)): 60.3 nM
- GI50 (K562): 8.91 nM
- CC50 (K562; read-out: Log LC50 (the source's name) (converted)): 5130 nM
- TGI (K562; read-out: pTGI (converted)): 1020 nM
- GI50 (LoVo [20]): 130 nM
- RatioGI50 (LoVo [21]): 1
